Results as given in ChEMBL document CHEMBL3244088, “Antitumor agents 32. Synthesis and antitumor activity of cyclopentenone derivatives related to helenalin” (1978).
Converted amounts (≈) assume the structure as drawn.

Legend:
Type in all cases: functional
[1] = system: P388; assay: Antitumor activity against mouse P388 cells allografted in DBA/2 mouse assessed as increase in survival rate at 5 mg/kg/day, ip administered for 2 weeks relative to control; details: route intraperitoneal
[2] = Cytotoxicity against human Hep2 cells assessed a growth inhibition by rapid microtiter technique; details: HEp-2, read-out: ED50 (the source's name)
Method in brief: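 Human laryngeal epidermoid carcinoma H.Ep.-2 cells run in a rapid microtiter cytotoxicity assay. ED50 is calculated as the dose that inhibits net cell growth to 50% of control growth. Compounds with ED50 ≤ 4 µg/mL are scored active.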

[3] = system: W256; assay: Antitumor activity against […] allografted in Sprague-Dawley rat assessed as increase in survival rate at 2.5 mg/kg/day, ip relative to control; details: route intraperitoneal
Method in brief: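 Walker 256 ascites carcinosarcoma: 10^6 tumor cells implanted ip into male Sprague-Dawley rats (~80 g), with daily ip dosing of compounds. Result expressed as T/C; a T/C ≥ 125% counts as active. Melphalan was the positive standard. Animal numbers per group were recorded for each test.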

[4] = system: P388; assay: Antitumor activity against mouse P388 cells allografted in DBA/2 mouse assessed as increase in survival rate at 4 mg/kg/day, ip administered for 2 weeks relative to control; details: route intraperitoneal
[5] = system: W256; assay: Antitumor activity against […] allografted in Sprague-Dawley rat assessed as increase in survival rate at 1.25 mg/kg/day, ip relative to control; details: route intraperitoneal
[6] = system: P388; assay: Antitumor activity against mouse P388 cells allografted in DBA/2 mouse assessed as increase in survival rate at 25 mg/kg/day, ip administered for 2 weeks relative to control; details: route intraperitoneal
[7] = system: P388; assay: Antitumor activity against mouse P388 cells allografted in DBA/2 mouse assessed as increase in survival rate at 16.8 mg/kg/day, ip administered for 2 weeks relative to control; details: route intraperitoneal

Structure (SMILES) | T/C [1] [%] | EC50 [2] [µg/mL] | T/C [3] [%] | T/C [4] [%] | T/C [5] [%] | T/C [6] [%] | T/C [7] [%]
CC1(CO)CC=CC1=O (stereo not drawn) | 105 | 15.8 (≈ 125 µM) | 100 |  |  |  | 
CC(=O)OCC1(C)CC=CC1=O (stereo not drawn) | 105 | 18.3 (≈ 109 µM) | 105 |  |  |  | 
CC1(COC(=O)/C=C/c2ccccc2)CC=CC1=O (stereo not drawn) |  | 3.5 (≈ 13.7 µM) | 136 | 131 |  |  | 
COc1cc(C(=O)OCC2(C)CC=CC2=O)cc(OC)c1OC (stereo not drawn) | 140 | 3.6 (≈ 11.2 µM) |  |  | 223 |  | 
CC1(COC(=O)CCCCCCCCC(=O)OCC2(C)CC=CC2=O)CC=CC1=O (stereo not drawn) |  | 14.6 (≈ 34.9 µM) | 108 | 109 |  |  | 
CCOC(=O)C1(C)CC=CC1=O (stereo not drawn) | 103 | 17.2 (≈ 102 µM) | 103 |  |  |  | 
O=C1C=CCC1 | 121 | > 50 | 188 |  |  |  | 
CCOC(=O)/C=C/c1ccccc1 [ETHYL CINNAMATE] |  | > 50 |  |  |  |  | 
O=c1[nH]cc(F)c(=O)[nH]1 [FLUOROURACIL] |  |  |  |  |  | 186 | 
C=C1C(=O)O[C@@H]2C[C@@H](C)[C@@H]3C=CC(=O)[C@@]3(C)[C@@H](O)[C@H]12 [HELENALIN] |  | 0.08 (≈ 0.305 µM) | 316 |  |  |  | 127
N[C@@H](Cc1ccc(N(CCCl)CCCl)cc1)C(=O)O [MELPHALAN] |  |  | 317 |  |  | 168 | 
